The results in this text go back to ChEMBL document CHEMBL3853361 (ACS Med Chem Lett, 2016).

What is called half-life is how long it takes for the measured level to halve. A low value points to rapid decline. For orientation: IC50 means the concentration needed to halve the response being measured. As a reminder, the TGI is the concentration at which net growth stops.

Data set [1] can be described thus: Photostability of the compound in DMSO at 200 uM measured after daylight exposure for 1 day by HPLC analysis. The following applies: 24 h. It counts as physicochemical.
Data set [2] is described as follows: Photostability of the compound in DMEM at 200 and 1100 uM measured after daylight exposure for 1 day by HPLC analysis. The conditions noted are these: 24 h. It counts as physicochemical.
Data set [3] in a line: Half life of the compound in DMSO at 200 uM measured after irradiation of 1130 W/m2 UV-light for 15 mins by HPLC analysis. It counts as physicochemical. The conditions noted are these: DMSO solution under UV irradiation.
Data set [4] is described as follows: Photostability of the compound in DMSO at 200 uM measured after irradiation of 226 W/m2 UV-light for 5 mins by HPLC analysis. It counts as physicochemical.
The subject of data set [5] is SK-MEL-28. Nature of the data set: Growth inhibition of human SK-MEL-28 cells harboring BRAF V600E mutant preincubated for 1 hr followed by irradiation of 1.13 kW/m2 UV-light for 5 mins measured after 48 hrs resazurin assay. It counts as functional, cell-based. In a few lines:
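SKMEL28 cells incubated 1 h with compound, then irradiated at 365 nm (1.13 kW/m2) for 5 min; growth measured 48 h after compound addition. GI50, TGI and LC50 taken from dose–response curves; n = 4, standard deviation shown.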
In general terms: Resazurin is reduced to fluorescent resorufin, in cell work by metabolically active cells.

Data set [6] can be described thus: Half life of the compound in DPBS at 200 uM measured after irradiation of 1130 W/m2 UV-light for 15 mins by HPLC analysis. It counts as physicochemical. The following applies: DPBS solution under UV irradiation.
The nature of data set [7]: Stability of the compound in DMEM assessed as thermal decomposition at 200 uM incubated in dark for 1 day by HPLC analysis. It counts as physicochemical. The following applies: 24 h.
Data set [8] has as its system SK-MEL-28. Nature of the data set: Growth inhibition of human SK-MEL-28 cells harboring BRAF V600E mutant measured after 48 hrs resazurin assay. It counts as functional, cell-based. In a few lines: (§1)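 SKMEL28 melanoma cells (BRAF V600E-dependent) exposed to a range of compound concentrations, no UV; growth measured after 48 h incubation. Dose–response curves give GI50, TGI (concentration giving total growth inhibition) and LC50; n = 4, error bars standard deviation.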

A short description of data set [9]: Stability of the compound in DMSO assessed as thermal decomposition at 200 uM incubated in dark for 1 day by HPLC analysis. It counts as physicochemical. The conditions noted are these: 24 h.
A short description of data set [10]: Half life of the compound in DMSO at 200 uM measured after irradiation of 226 W/m2 UV-light for 5 mins by HPLC analysis. It counts as physicochemical. The conditions noted are these: DMSO solution under UV irradiation.
The nature of data set [11]: Drug metabolism in human SK-MEL-28 cells assessed as photo-induced N-(5-amino-2-tert-butyl)-11-fluorbenzol[f]thiazol-[4,5-h]-quinazolin-10-yl)-2,6-difluorbenzolsulfonamide formation at 100 uM followed by UV-light irradiation by DAPI-staining based fluorescence microscopic analysis. It counts as ADME, cell-based. The conditions noted are these: sk-mel-28, 100 µM. The method, boiled down: (§2)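 Fluorescence microscopy of SKMEL28 cells seeded in wells. Cells incubated with parent drug, then exposed to rising doses of 365 nm UV; green autofluorescence of the photoproduct imaged at 10× per well. Nuclei counterstained with 1 µg/mL DAPI. Controls: cells without compound given the highest UV dose.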

Data set [12] relates to SK-MEL-28. As to the kind of experiment: Cytostatic activity in human SK-MEL-28 cells harboring BRAF V600E mutant at 1 and 30 uM measured after 48 hrs resazurin assay. It counts as functional, cell-based.
Data set [13] can be described thus: Half life of the compound in DMSO at 200 uM measured after irradiation of 1130 W/m2 W/m2 UV-light for 5 mins by HPLC analysis. It counts as physicochemical. The following applies: DMSO solution under UV irradiation.
Data set [14] is described as follows: Photostability of the compound in DMSO assessed as photolysis at 200 uM measured after irradiation of 1130 W/m2 UV-light for 15 mins by HPLC analysis. It counts as physicochemical. The conditions noted are these: 0.25 h.
For data set [15], the system named is SK-MEL-28. Nature of the data set: Cytostatic activity in human SK-MEL-28 cells harboring BRAF V600E mutant at 10 and 30000 nM measured after 48 hrs resazurin assay.
The nature of data set [16]: Drug level in human SK-MEL-28 cells treated with dabrafenib at 100 uM followed by UV-light irradiation by DAPI-staining based fluorescence microscopic analysis. It counts as ADME, cell-based. The following applies: sk-mel-28, 100 µM. In a few lines: as §2
Data set [17] concerns the target Serine/threonine-protein kinase B-raf (Homo sapiens, UniProt P15056, V600E). Nature of the data set: Inhibition of recombinant human N-terminal GST-6His tagged BRAF V600E mutant (417 to 766 residues) expressed in baculovirus infected Sf9 cells preincubated with substrate followed by protein and ATP addition measured after 60 mins by scintillation counter method.

A short description of data set [18]: Drug uptake in nucleus of human SK-MEL-28 cells at 100 uM by DAPI-staining based fluorescence microscopic analysis. The following applies: sk-mel-28, 100 µM. It counts as ADME, cell-based. In a few lines:
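SKMEL28 cells incubated with compound at 100 µM and imaged for green autofluorescence by fluorescence microscopy at 60×. Nuclei counterstained with 1 µg/mL DAPI.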

Data set [19] deals with SK-MEL-28. As to the kind of experiment: Cytotoxicity against human SK-MEL-28 cells harboring BRAF V600E mutant at >30000 nM measured after 48 hrs by resazurin assay.
Data set [20] in a line: Drug level in DMEM treated with dabrafenib at 200 uM measured after irradiation of 226 W/m2 UV-light for 5 mins by HPLC analysis. It counts as physicochemical.
Data set [21] can be described thus: Drug level assessed as compound formation in DMSO using 200 uM dabrafenib measured after daylight exposure for 1 day by HPLC analysis. It counts as physicochemical. The conditions noted are these: 24 h.
Data set [22] in a line: Drug level in DPBS treated with dabrafenib at 200 uM measured after irradiation of 1130 W/m2 UV-light for 15 mins by HPLC analysis. It counts as physicochemical. The following applies: 0.25 h.
A short description of data set [23]: Drug level in DMEM treated with dabrafenib at 200 uM measured after irradiation of 1130 W/m2 UV-light for 15 mins by HPLC analysis. It counts as physicochemical. The following applies: 0.25 h. The method, boiled down:
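Parent drug dissolved in DMEM cell culture medium, irradiated at 1130 W/m2, then analysed by HPLC. Peak areas converted to concentrations with calibration curves (n = 4).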

Data set [24] can be described thus: Drug level assessed as compound formation in DMEM using 200 uM dabrafenib measured after daylight exposure for 1 day by HPLC analysis. The following applies: 24 h. It counts as physicochemical.
Data set [25] in a line: Antiproliferative activity against human SK-MEL-28 cells harboring BRAF V600E mutant assessed as concentration required for total growth inhibition measured after 48 hrs resazurin assay. The conditions noted are these: SK-MEL-28, 48 h. It counts as functional. The method, boiled down:
as §1

Calls of active or inactive are those of the source. No cut-off for these calls is given here.

Chain of Serine/threonine-protein kinase B-raf (P15056 2-766 V600E limits assumed): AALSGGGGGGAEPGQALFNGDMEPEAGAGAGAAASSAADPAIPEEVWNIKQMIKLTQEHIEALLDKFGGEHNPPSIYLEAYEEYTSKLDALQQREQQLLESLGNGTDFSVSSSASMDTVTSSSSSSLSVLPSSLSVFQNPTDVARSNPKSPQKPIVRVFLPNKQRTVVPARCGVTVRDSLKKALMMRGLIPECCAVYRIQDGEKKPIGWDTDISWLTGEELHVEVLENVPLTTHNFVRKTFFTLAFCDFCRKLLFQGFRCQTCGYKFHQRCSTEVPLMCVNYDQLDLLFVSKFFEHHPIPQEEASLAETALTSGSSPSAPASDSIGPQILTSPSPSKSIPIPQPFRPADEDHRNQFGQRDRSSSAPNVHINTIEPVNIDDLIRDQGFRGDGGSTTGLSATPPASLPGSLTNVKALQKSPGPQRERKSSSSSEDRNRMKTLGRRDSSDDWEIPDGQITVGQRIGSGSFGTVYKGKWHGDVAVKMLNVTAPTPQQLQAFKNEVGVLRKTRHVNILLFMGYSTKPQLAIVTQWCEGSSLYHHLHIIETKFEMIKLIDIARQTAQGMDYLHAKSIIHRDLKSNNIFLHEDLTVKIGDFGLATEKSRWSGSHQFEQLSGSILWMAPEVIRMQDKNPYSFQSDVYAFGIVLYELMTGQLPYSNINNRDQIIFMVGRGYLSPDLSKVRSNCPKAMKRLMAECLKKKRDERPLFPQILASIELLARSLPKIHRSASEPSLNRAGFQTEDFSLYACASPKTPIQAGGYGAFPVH

Regarding `CC(C)(C)c1nc(-c2cccc(NS(=O)(=O)c3c(F)cccc3F)c2F)c(-c2ccnc(N)n2)s1` [DABRAFENIB], the Stability result is reported as “Unstable” in [1]; “Unstable” in data set [2]; “Unstable” in data set [4]; “Stable” in data set [7]; “Stable” in [9]. Besides, the half-life at 200 µM was 19.5 s in [3], 145 s in data set [6], 65 s in data set [10] and 19.5 s in data set [13]. In addition, the “growth inhibition (GI)” value with SK-MEL-28 [5] and with SK-MEL-28 [8] was “Active” each time. In addition, in data set [11], the Drug metabolism entry is “Metabolite_Detected”. Moreover, in the data set on SK-MEL-28 [12], the result was Active.
On to `CC(C)(C)c1nc2c(s1)c1nc(N)ncc1c1ccc(NS(=O)(=O)c3c(F)cccc3F)c(F)c12`, for which the “growth inhibition (GI)” value with SK-MEL-28 [5] is “Active”. Also, in data set [14], the Stability result was “Unstable”. Besides, the result with SK-MEL-28 [15] and with SK-MEL-28 [19] was Active. Moreover, the Drug metabolism entry in data set [16], in [20], in [21], in [22], in data set [23] and in [24] was “Metabolite_Detected” throughout. Also, in [17], the IC50 was determined as 280 nM. The Drug uptake entry in data set [18] is recorded as “Active”. Besides, the TGI in [25] was 8900 nM.
As for `CCCS(=O)(=O)Nc1ccc(F)c(C(=O)c2c[nH]c3ncc(-c4ccc(Cl)cc4)cc23)c1F` [VEMURAFENIB], the “growth inhibition (GI)” value in the data set on SK-MEL-28 [5] was “Active”. Also, the TGI in [25] was 2000 nM.
